Reference: ChEMBL document CHEMBL2396637, “Antagonism of L-type Ca2+ channels CaV1.3 and CaV1.2 by 1,4-dihydropyrimidines and 4H-pyrans as dihydropyridine mimics” (Bioorg Med Chem, 2013)
Calls of active or inactive are those of the source. The calls are words filed in the database; no cut-off is given here.

Experiments:
[1] = Selectivity ratio of inhibition for rat voltage-dependent L-type calcium channel Cav1.3alpha-1D to inhibition for rabbit voltage-dependent L-type calcium channel Cav1.2alpha-1C at 0.3 uM
[2] = biological target: Voltage-dependent L-type calcium channel subunit alpha-1D (Rattus norvegicus, UniProt P27732); test: Antagonist activity at rat voltage-dependent L-type calcium channel Cav1.3alpha-1D expressed in HEK293 cells by FLIPR assay; format: cell-based
Summary of the method: (§1)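 HEK293 lines stably expressing rat CaV1.3α1D or rabbit CaV1.2α1C, with rat CaVβ3 and rat CaVα2δ-1 cDNAs used in construction. Calcium influx was read by Fluo-8 fluorescence on a FLIPR Tetra. […] The selectivity ratio is CaV1.3 IC50 over CaV1.2 IC50.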

[3] = biological target: T1, Voltage-dependent L-type calcium channel subunit alpha-1C (Oryctolagus cuniculus, UniProt P15381); test: Antagonist activity at rabbit voltage-dependent L-type calcium channel Cav1.2alpha-1C expressed in HEK293 cells by FLIPR assay; format: cell-based; summary of the method: as §1
[4] = Selectivity ratio of IC50 for rabbit voltage-dependent L-type calcium channel Cav1.2alpha-1C to IC50 for rat voltage-dependent L-type calcium channel Cav1.3alpha-1D
[5] = biological target: Voltage-dependent L-type calcium channel subunit alpha-1D (Rattus norvegicus) (UniProt P27732); test: Antagonist activity at rat voltage-dependent L-type calcium channel Cav1.3alpha-1D expressed in HEK293 cells assessed as inhibition of peak barium current at 1 to 10 uM by whole-cell patch-clamp electrophysiology technique; format: cell-based
Summary of the method: (§2)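 Stably transfected HEK293 cells were held on poly-D-lysine coverslips for 24–48 h at 37 °C, then whole-cell voltage-clamped. External solution (mM): 140 NaCl, 1 MgCl2, 10 BaCl2, 10 HEPES, 10 dextrose, 10 sucrose, 20 CsCl, pH 7.4. Ba2+ currents were evoked by a 100 ms step from −80 to 0 mV. Compound was perfused at 1 or 10 µM from a DMSO stock. Percent inhibition of peak current or of end current (last 50 ms) was taken, n = 5, as the median.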

[6] = biological target: T1, Voltage-dependent L-type calcium channel subunit alpha-1C; test: Antagonist activity at rabbit voltage-dependent L-type calcium channel Cav1.2alpha-1C expressed in HEK293 cells assessed as inhibition of peak barium current at 1 to 10 uM by whole-cell patch-clamp electrophysiology technique; format: cell-based; summary of the method: as §2
[7] = biological target: Voltage-dependent L-type calcium channel subunit alpha-1D (Rattus norvegicus) (UniProt P27732); test: Antagonist activity at rat voltage-dependent L-type calcium channel Cav1.3alpha-1D expressed in HEK293 cells assessed as inhibition of end barium current at 1 to 10 uM by whole-cell patch-clamp electrophysiology technique; format: cell-based; summary of the method: as §2
[8] = biological target: T1, Voltage-dependent L-type calcium channel subunit alpha-1C; test: Antagonist activity at rabbit voltage-dependent L-type calcium channel Cav1.2alpha-1C expressed in HEK293 cells assessed as inhibition of end barium current at 1 to 10 uM by whole-cell patch-clamp electrophysiology technique; format: cell-based; summary of the method: as §2
[9] = Selectivity ratio of IC50 for rat voltage-dependent L-type calcium channel Cav1.3alpha-1D to IC50 for rabbit voltage-dependent L-type calcium channel Cav1.2alpha-1C
Summary of the method: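 HEK293 lines stably expressing rat CaV1.3α1D or rabbit CaV1.2α1C, with rat CaVβ3 and rat CaVα2δ-1 cDNAs used in construction. Calcium influx was read by Fluo-8 fluorescence on a FLIPR Tetra. The selectivity ratio is CaV1.3 IC50 over CaV1.2 IC50.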

T1 sequence (P15381 whole entry): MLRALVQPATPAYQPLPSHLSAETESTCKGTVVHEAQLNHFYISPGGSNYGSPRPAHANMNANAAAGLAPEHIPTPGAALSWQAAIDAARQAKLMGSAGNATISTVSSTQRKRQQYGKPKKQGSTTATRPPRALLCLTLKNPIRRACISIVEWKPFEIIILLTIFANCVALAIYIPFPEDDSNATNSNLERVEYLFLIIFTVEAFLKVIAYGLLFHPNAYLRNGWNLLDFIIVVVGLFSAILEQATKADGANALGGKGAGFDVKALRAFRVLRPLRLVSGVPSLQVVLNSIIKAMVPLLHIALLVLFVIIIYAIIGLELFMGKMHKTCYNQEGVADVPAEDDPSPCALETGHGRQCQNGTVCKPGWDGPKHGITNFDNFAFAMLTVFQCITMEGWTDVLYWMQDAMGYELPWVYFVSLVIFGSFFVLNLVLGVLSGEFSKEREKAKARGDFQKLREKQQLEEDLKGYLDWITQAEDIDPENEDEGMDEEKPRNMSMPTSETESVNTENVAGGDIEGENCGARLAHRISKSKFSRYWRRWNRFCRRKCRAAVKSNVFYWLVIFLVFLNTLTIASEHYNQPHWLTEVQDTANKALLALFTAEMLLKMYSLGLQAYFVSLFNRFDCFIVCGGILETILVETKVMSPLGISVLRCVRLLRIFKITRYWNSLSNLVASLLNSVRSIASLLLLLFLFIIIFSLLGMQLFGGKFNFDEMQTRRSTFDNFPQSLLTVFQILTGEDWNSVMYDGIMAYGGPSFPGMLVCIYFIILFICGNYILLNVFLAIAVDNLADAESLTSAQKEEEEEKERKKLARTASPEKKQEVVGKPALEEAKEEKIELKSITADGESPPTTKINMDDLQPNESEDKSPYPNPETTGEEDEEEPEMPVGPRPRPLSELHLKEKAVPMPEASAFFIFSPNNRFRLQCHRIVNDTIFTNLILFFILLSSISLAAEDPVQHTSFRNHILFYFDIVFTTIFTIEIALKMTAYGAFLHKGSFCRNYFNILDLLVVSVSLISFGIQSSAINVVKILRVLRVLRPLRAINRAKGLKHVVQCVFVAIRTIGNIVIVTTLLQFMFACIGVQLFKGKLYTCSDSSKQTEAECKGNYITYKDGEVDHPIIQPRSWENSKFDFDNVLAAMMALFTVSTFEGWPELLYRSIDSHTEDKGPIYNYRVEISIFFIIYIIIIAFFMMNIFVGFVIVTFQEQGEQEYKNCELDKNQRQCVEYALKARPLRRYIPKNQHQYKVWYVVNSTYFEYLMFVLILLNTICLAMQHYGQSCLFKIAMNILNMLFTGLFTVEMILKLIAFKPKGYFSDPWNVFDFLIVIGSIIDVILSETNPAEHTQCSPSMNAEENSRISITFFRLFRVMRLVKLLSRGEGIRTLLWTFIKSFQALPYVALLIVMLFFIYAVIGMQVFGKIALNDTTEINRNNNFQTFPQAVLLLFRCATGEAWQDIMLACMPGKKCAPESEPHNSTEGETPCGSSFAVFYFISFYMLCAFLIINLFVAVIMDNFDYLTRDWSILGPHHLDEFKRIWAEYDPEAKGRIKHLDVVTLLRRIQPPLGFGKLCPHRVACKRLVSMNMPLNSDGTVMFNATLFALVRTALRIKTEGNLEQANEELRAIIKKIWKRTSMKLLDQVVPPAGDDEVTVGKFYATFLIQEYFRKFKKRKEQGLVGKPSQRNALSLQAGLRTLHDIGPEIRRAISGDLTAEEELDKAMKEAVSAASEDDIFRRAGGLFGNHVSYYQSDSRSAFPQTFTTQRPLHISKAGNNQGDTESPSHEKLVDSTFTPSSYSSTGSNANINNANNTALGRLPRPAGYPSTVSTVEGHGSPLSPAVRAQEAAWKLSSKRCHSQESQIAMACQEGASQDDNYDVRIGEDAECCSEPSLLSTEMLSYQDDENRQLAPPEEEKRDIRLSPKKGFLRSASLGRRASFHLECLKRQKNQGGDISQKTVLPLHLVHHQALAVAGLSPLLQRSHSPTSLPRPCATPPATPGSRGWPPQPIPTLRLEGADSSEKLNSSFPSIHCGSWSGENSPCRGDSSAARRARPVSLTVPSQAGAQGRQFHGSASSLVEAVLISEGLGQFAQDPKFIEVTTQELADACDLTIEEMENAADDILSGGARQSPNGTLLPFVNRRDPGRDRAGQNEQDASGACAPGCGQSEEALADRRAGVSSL
Chain of Voltage-dependent L-type calcium channel subunit alpha-1D (P27732 whole entry): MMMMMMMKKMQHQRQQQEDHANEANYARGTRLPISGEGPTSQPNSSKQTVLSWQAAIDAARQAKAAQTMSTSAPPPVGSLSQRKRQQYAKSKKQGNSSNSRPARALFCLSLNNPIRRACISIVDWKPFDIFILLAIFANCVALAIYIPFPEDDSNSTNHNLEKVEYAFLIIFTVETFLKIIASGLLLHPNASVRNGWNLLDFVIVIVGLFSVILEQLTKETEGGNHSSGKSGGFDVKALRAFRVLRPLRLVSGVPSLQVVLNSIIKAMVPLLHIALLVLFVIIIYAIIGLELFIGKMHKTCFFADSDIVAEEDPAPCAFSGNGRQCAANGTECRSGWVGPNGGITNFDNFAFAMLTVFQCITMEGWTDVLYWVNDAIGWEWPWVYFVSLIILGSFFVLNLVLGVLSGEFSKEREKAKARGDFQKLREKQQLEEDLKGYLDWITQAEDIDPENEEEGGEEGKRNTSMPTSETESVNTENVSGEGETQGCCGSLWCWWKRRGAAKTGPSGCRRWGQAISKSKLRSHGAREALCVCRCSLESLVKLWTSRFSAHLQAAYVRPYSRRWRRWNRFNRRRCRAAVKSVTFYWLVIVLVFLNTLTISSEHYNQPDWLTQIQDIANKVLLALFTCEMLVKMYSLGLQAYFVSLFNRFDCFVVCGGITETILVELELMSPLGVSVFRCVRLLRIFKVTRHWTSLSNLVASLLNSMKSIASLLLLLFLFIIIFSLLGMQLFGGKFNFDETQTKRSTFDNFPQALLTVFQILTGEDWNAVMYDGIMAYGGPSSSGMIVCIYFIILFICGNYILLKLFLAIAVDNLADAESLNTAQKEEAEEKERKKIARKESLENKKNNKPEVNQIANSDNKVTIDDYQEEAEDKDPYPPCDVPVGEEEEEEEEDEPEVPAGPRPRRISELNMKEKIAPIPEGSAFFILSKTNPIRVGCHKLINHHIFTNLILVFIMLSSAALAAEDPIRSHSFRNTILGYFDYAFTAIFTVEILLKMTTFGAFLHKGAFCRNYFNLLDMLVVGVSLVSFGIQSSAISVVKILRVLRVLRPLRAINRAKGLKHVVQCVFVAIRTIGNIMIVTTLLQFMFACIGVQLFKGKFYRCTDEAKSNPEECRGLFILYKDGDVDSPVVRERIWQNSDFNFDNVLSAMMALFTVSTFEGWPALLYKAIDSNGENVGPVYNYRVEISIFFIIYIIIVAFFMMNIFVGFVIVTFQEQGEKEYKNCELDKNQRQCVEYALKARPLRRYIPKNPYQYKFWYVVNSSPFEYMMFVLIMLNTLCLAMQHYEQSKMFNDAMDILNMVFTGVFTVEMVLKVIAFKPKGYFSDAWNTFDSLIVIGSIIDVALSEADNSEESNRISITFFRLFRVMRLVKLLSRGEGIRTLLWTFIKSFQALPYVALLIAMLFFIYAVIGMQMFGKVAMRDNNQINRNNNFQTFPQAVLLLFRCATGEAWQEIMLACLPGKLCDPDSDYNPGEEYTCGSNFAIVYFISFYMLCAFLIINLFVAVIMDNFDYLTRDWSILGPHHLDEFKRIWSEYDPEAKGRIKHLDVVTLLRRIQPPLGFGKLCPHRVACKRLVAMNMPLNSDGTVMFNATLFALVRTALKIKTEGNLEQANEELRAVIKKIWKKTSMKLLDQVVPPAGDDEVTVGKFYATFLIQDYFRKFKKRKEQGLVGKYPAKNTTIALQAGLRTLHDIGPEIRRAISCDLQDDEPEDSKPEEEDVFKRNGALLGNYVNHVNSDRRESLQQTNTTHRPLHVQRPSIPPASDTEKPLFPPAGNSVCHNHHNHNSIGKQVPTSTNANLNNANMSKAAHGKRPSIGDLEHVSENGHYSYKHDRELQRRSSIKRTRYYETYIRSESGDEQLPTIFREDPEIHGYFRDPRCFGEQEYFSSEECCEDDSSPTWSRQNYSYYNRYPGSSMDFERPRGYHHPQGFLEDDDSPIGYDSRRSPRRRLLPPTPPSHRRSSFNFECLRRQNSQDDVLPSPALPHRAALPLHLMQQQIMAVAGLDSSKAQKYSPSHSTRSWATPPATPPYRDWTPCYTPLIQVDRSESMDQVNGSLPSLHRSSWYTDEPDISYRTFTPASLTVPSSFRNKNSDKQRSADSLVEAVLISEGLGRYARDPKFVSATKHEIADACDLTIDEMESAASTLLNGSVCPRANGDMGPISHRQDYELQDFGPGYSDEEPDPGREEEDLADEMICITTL
Chain of Voltage-dependent L-type calcium channel subunit alpha-1D (Rattus norvegicus) (P27732 whole entry, the tested form may be a part): as the sequence (P27732 whole entry) above

SMILES	IC50 [2]	IC50 [3]	Ratio IC50 [4]	further results
COC(=O)C1=C(C)NC(C)=C(C(=O)OC(C)C)C1c1cccc2nonc12 (configuration not stated) [ISRADIPINE]	0.221 µM	0.107 µM	0.5	Selectivity ratio [1]: 0.69
CC1=C(C(=O)OC(C)C)C(c2cccc([N+](=O)[O-])c2)C(C(=O)OC(C)C)=C(N)O1 (configuration not stated)	1.39 µM	0.86 µM	0.6	–
COC(=O)N1C(=O)N(C(=O)OC)C(c2cccc([N+](=O)[O-])c2)C(C(=O)OC(C)C)=C1C (configuration not stated)	5.88 µM	6.13 µM	1.1	–
COC(=O)C1=C(C(C)C)NC(=O)NC1c1cccc([N+](=O)[O-])c1 (configuration not stated)	> 100 µM	> 100 µM	–	–
COC(=O)N1C(=O)NC(C)=C(C(=O)OC(C)C)[C@@H]1c1cccc([N+](=O)[O-])c1	35.1 µM	21.7 µM	0.6	–
CC(C)OC(=O)C1=C(C(C)C)NC(=O)N(C(=O)OC(C)C)C1c1cccc([N+](=O)[O-])c1 (configuration not stated)	4.31 µM	1.93 µM	0.5	–
COC(=O)C1=C(C)NC(=O)NC1c1cccc([N+](=O)[O-])c1 (configuration not stated)	18.9 µM	11.7 µM	0.6	–
CC1=C(C(=O)OC(C)C)C(c2cccc([N+](=O)[O-])c2)NC(=S)N1 (configuration not stated)	15.8 µM	10.7 µM	0.7	–
COC(=O)C1=C(C)OC(NC(C)=O)=C(C(=O)OC(C)C)C1c1cccc([N+](=O)[O-])c1 (configuration not stated)	13.6 µM	6.11 µM	0.5	–
COC(=O)C1=C(C)NC(=O)N(C(=O)OC(C)C)C1c1cccc([N+](=O)[O-])c1 (configuration not stated)	4.6 µM	2.48 µM	0.6	–
COC(=O)N1C(=S)NC(C)=C(C(=O)OC(C)C)[C@@H]1c1cccc([N+](=O)[O-])c1	12.8 µM	9.87 µM	0.8	–
COC(=O)N1C(=O)NC(C)=C(C(=O)OC(C)C)[C@H]1c1cccc([N+](=O)[O-])c1	1.91 µM	2.36 µM	1.2	–
CC1=C(C(=O)OC(C)C)C(c2cccc([N+](=O)[O-])c2)NC(=O)N1 (configuration not stated)	46.6 µM	58.1 µM	–	–
CC1=C(C(=O)OC(C)C)C(c2cccc([N+](=O)[O-])c2)N(C(=O)OC(C)C)C(=O)N1 (racemic)	0.66 µM	0.64 µM	1	–
COC(=O)SC1=NC(C)=C(C(=O)OC(C)C)C(c2cccc([N+](=O)[O-])c2)N1C(=O)OC (configuration not stated)	1.11 µM	1.02 µM	0.9	–
CNC1=NC(C)=C(C(=O)OC(C)C)C(c2cccc([N+](=O)[O-])c2)N1C(=O)OC (configuration not stated)	3.25 µM	2.45 µM	0.8	–
COC(=O)C1=C(C)N=C(SC)NC1c1cccc([N+](=O)[O-])c1 (configuration not stated)	10.6 µM	3.29 µM	0.3	–
COC(=O)N1C(=S)NC(C)=C(C(=O)OC(C)C)C1c1cccc([N+](=O)[O-])c1 (racemic)	0.55 µM	0.35 µM	0.6	–
COC(=O)N1C(=O)NC(C)=C(C(=O)OC(C)C)C1c1cccc([N+](=O)[O-])c1 (racemic)	2.96 µM	2.48 µM	0.9	–
CSC1=NC(c2cccc([N+](=O)[O-])c2)C(C(=O)OC(C)C)=C(C)N1 (configuration not stated)	1.86 µM	0.42 µM	0.2	–
COC(=O)C1=C(C)N=C(SC)N(C(=O)OC(C)C)C1c1cccc([N+](=O)[O-])c1 (configuration not stated)	5.58 µM	16.1 µM	3	–
COC(=O)C1=C(C(C)C)NC(=O)N(C(=O)OC(C)C)C1c1cccc([N+](=O)[O-])c1 (configuration not stated)	10.1 µM	10.4 µM	1	–
CCOC(=O)C1=C(N)OC(C)=C(C(=O)OC)C1c1cccc([N+](=O)[O-])c1 (configuration not stated)	2.72 µM	0.58 µM	0.2	–

More lines, main results first:

IC50 [2]	SMILES	IC50 [3]	Ratio IC50 [4]	further results
> 100 µM	COC(=O)C1=C(C(C)C)NC(=O)N(C(=O)C(C)C)C1c1cccc([N+](=O)[O-])c1 (configuration not stated)	56.6 µM	–	–
1.82 µM	COC(=O)C1=C(C)OC(N)=C(C(=O)OC(C)C)C1c1cccc([N+](=O)[O-])c1 (configuration not stated)	0.41 µM	0.2	–
0.99 µM	CC1=C(C(=O)OC(C)C)C(c2cccc([N+](=O)[O-])c2)N(C(=O)C(C)C)C(=O)N1 (configuration not stated)	0.5 µM	0.5	–
10 µM	CCOC(=O)C1=C(NC(C)=O)OC(C)=C(C(=O)OC)C1c1cccc([N+](=O)[O-])c1 (configuration not stated)	4.75 µM	0.5	–
24.5 µM	CCOC(=O)N1C(=O)NC(C(C)C)=C(C(=O)OC)C1c1cccc([N+](=O)[O-])c1 (configuration not stated)	14.8 µM	0.6	–
10.7 µM	COC(=O)N1C(SC)=NC(C)=C(C(=O)OC(C)C)C1c1cccc([N+](=O)[O-])c1 (configuration not stated)	5.54 µM	0.4	–
4.22 µM	CNC1=NC(C)=C(C(=O)OC)C(c2cccc([N+](=O)[O-])c2)N1C(=O)OC(C)C (configuration not stated)	1.81 µM	0.4	–
0.56 µM	COC(=O)N1C(=S)NC(C)=C(C(=O)OC(C)C)[C@H]1c1cccc([N+](=O)[O-])c1	0.5 µM	0.9	–
0.88 µM	COC(=O)C1=C(C)NC(=S)N(C(=O)OC(C)C)C1c1cccc([N+](=O)[O-])c1 (configuration not stated)	0.17 µM	0.2	–
0.51 µM	CC1=C(C(=O)OC(C)C)[C@@H](c2cccc([N+](=O)[O-])c2)N(C(=O)OC(C)C)C(=O)N1	1.02 µM	2.1	inhibition [5]: Active; inhibition (INH) [6]: Active; inhibition [7]: Active; inhibition (INH) [8]: Active
1.96 µM	CC1=C(C(=O)OC(C)C)[C@H](c2cccc([N+](=O)[O-])c2)N(C(=O)OC(C)C)C(=O)N1	3.07 µM	1.6	–
13.9 µM	CCOC(=O)N1C(=O)N(C(=O)OCC)C(c2cccc([N+](=O)[O-])c2)C(C(=O)OC)=C1C(C)C (configuration not stated)	13.9 µM	–	Ratio IC50 [9]: 1
9.95 µM	CCOC(=O)C1=C(NC(=O)C(C)C)OC(C)=C(C(=O)OC)C1c1cccc([N+](=O)[O-])c1 (configuration not stated)	4.23 µM	0.4	–
> 100 µM	COC(=O)C1=C(C)NC(=S)NC1c1cccc([N+](=O)[O-])c1 (configuration not stated)	55 µM	–	–
